According to ChEMBL document CHEMBL4602707, “Synthesis and Structure-Activity Relationship of Pyxinol Derivatives as Novel Anti-Inflammatory Agents” (ACS Med Chem Lett, 2020):
Calls of active or inactive are those of the source. The calls are words filed in the database; no cut-off is given here.

What was measured:
RAW264.7 [1] = test: Antiinflammatory activity in mouse RAW264.7 cells assessed as inhibition of LPS-induced NO production at 20 uM after 24 hrs by Griess method; type: functional, cell-based
Outline: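 RAW264.7 cells co-treated with test agent (20 μM) and LPS (1 μg/mL) for 24 h. NO released to medium measured by Griess assay. Hydrocortisone sodium succinate (20 μM) positive control. Mean ± SD, n = 3; significance versus control.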

RAW264.7 [2] = test: Cytotoxicity against LPS-stimulated mouse RAW264.7 cells at 20 uM after 24 hrs by MTT assay; type: cell-based; details: raw264.7, 24 h
Outline: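 RAW264.7 cells co-treated with test agent (20 μM) and LPS (1 μg/mL) for 24 h; survival read by MTT. Mean ± SD, n = 3; significance versus control group.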

RAW264.7 [3] = test: Inhibition of LPS-stimulated NFkappaB activation in mouse RAW264.7 cells assessed as reduction in LPS-induced IkappaB degradation at 20 uM after 2 hrs by Western blot analysis; type: cell-based
Outline: (§1)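 RAW264.7 cells co-treated 2 h with LPS (1 μg/mL) plus test agent (10, 20, 30 μM) or hydrocortisone sodium succinate (20 μM). IκB phosphorylation and degradation assessed as NF-κB pathway read-out. Mean ± SD, n = 3; significance versus LPS-stimulated group.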

RAW264.7 [4] = test: Antiinflammatory activity in mouse RAW264.7 cells assessed as reduction in LPS-induced COX2 protein expression at 20 uM after 24 hrs by Western blot analysis; type: functional, cell-based
Outline: (§2)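 RAW264.7 cells co-treated 24 h with LPS (1 μg/mL) plus test agent (10, 20, 30 μM) or hydrocortisone sodium succinate (20 μM). COX-2 and iNOS protein levels determined. Mean ± SD of three independent experiments; significance versus LPS-stimulated group.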

RAW264.7 [5] = test: Antiinflammatory activity in mouse RAW264.7 cells assessed as reduction in LPS-induced iNOS expression at 20 uM after 24 hrs by Western blot analysis; type: functional, cell-based; outline: as §2
RAW264.7 [6] = test: Inhibition of LPS-stimulated NFkappaB activation in mouse RAW264.7 cells assessed as reduction in LPS-induced IkappaB phosphorylation at 20 uM after 2 hrs by Western blot analysis; type: cell-based; outline: as §1
RAW264.7 [7] = test: Antiinflammatory activity in LPS-induced mouse RAW264.7 cells in presence of glucocorticoid receptor antagonist RU-486; type: functional, cell-based
RAW264.7 [8] = test: Antiinflammatory activity in mouse RAW264.7 cells assessed as reduction in LPS-induced COX2 protein expression after 24 hrs by Western blot analysis; type: functional, cell-based; outline: as §2
RAW264.7 [9] = test: Antiinflammatory activity in mouse RAW264.7 cells assessed as reduction in LPS-induced iNOS expression after 24 hrs by Western blot analysis; type: functional, cell-based; outline: as §2
RAW264.7 [10] = test: Inhibition of LPS-stimulated NFkappaB activation in mouse RAW264.7 cells assessed as reduction in LPS-induced IkappaB degradation at 10 to 30 uM after 2 hrs by Western blot analysis; type: cell-based; outline: as §1
RAW264.7 [11] = test: Antiinflammatory activity in mouse RAW264.7 cells assessed as reduction in LPS-induced IL-6 secretion preincubated for 2 hrs followed by LPS addition and measured after 4 hrs by ELISA; type: functional, cell-based
Outline: (§3)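 RAW264.7 cells pretreated 2 h with test agent (10, 20, 30 μM) or hydrocortisone sodium succinate (20 μM), then LPS (1 μg/mL) for 4 h. TNF-α and IL-6 production measured. Mean ± SD, n = 3; significance versus control group.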

RAW264.7 [12] = test: Inhibition of LPS-stimulated NFkappaB activation in mouse RAW264.7 cells assessed as reduction in LPS-induced IkappaB phosphorylation at 10 to 30 uM after 2 hrs by Western blot analysis; type: cell-based; outline: as §1
RAW264.7 [13] = test: Antiinflammatory activity in mouse RAW264.7 cells assessed as reduction in LPS-stimulated TNF alpha secretion preincubated for 2 hrs followed by LPS addition and measured after 4 hrs by ELISA; type: functional, cell-based; outline: as §3

## CC(C)(O)[C@H]1CC[C@@](C)([C@H]2CC[C@]3(C)[C@@H]2[C@H](O)C[C@@H]2[C@@]4(C)CC[C@H](N)C(C)(C)[C@@H]4CC[C@]23C)O1
RAW264.7 [1]
  inhibition: Active
RAW264.7 [2]
  Activity: Non-Toxic

## CC(C)(O)[C@@H]1CC[C@@](C)([C@H]2CC[C@]3(C)[C@@H]2[C@H](O)C[C@@H]2[C@@]4(C)CC[C@H](N)C(C)(C)[C@@H]4CC[C@]23C)O1
RAW264.7 [1]
  inhibition: Active
RAW264.7 [2]
  Activity: Non-Toxic

## CC(C)(O)[C@@H]1CC[C@@](C)([C@H]2CC[C@]3(C)[C@@H]2[C@H](O)C[C@@H]2[C@@]4(C)CC/C(=N\O)C(C)(C)[C@@H]4CC[C@]23C)O1
RAW264.7 [1]
  inhibition: Active
RAW264.7 [2]
  Activity: Non-Toxic

## CC(C)(O)[C@H]1CC[C@@](C)([C@H]2CC[C@]3(C)[C@@H]2/C(=N/O)C[C@@H]2[C@@]4(C)CC[C@H](O)C(C)(C)[C@@H]4CC[C@]23C)O1
RAW264.7 [1]
  inhibition: inactive
RAW264.7 [2]
  Activity: Non-Toxic

## CC(C)(O)[C@@H]1CC[C@@](C)([C@H]2CC[C@]3(C)[C@@H]2[C@H](O)C[C@@H]2[C@@]4(C)CC[C@H](O)C(C)(C)[C@@H]4CC[C@]23C)O1
RAW264.7 [1]
  inhibition: inactive
RAW264.7 [2]
  Activity: Non-Toxic

## CC(C)(O)[C@H]1CC[C@@](C)([C@H]2CC[C@]3(C)[C@@H]2[C@H](O)C[C@@H]2[C@@]4(C)CCC(=O)C(C)(C)[C@@H]4CC[C@]23C)O1
RAW264.7 [1]
  inhibition: Active
RAW264.7 [2]
  Activity: Non-Toxic

## CC(C)(O)[C@H]1CC[C@@](C)([C@H]2CC[C@]3(C)[C@@H]2[C@H](O)C[C@@H]2[C@@]4(C)CC[C@@H](N)C(C)(C)[C@@H]4CC[C@]23C)O1
RAW264.7 [1]
  inhibition: Active
RAW264.7 [2]
  Activity: Non-Toxic

## CC(C)(O)[C@H]1CC[C@@](C)([C@H]2CC[C@]3(C)[C@@H]2C(=O)C[C@@H]2[C@@]4(C)CC[C@H](O)C(C)(C)[C@@H]4CC[C@]23C)O1
RAW264.7 [1]
  inhibition: Active
RAW264.7 [2]
  Activity: Non-Toxic

## C[C@]12CCC(=O)C=C1CC[C@@H]1[C@@H]2[C@@H](O)C[C@@]2(C)[C@H]1CC[C@]2(O)C(=O)COC(=O)CCC(=O)O
RAW264.7 [3]
  inhibition: Active
RAW264.7 [4]
  Activity: Active
RAW264.7 [5]
  Activity: Active
RAW264.7 [6]
  inhibition: Active

## CC(C)(O)[C@@H]1CC[C@@](C)([C@H]2CC[C@]3(C)[C@@H]2[C@H](O)C[C@@H]2[C@@]4(C)CCC(=O)C(C)(C)[C@@H]4CC[C@]23C)O1
RAW264.7 [1]
  inhibition: Active
RAW264.7 [2]
  Activity: Non-Toxic

## CCCCCC(=O)O[C@H]1CC[C@]2(C)[C@H]3C[C@@H](O)[C@@H]4[C@@H]([C@]5(C)CC[C@@H](C(C)(C)O)O5)CC[C@@]4(C)[C@]3(C)CC[C@H]2C1(C)C
RAW264.7 [1]
  inhibition: Active
RAW264.7 [2]
  Activity: Non-Toxic

## CCCCCC(=O)O[C@H]1CC[C@]2(C)[C@H]3C[C@@H](O)[C@@H]4[C@@H]([C@]5(C)CC[C@H](C(C)(C)O)O5)CC[C@@]4(C)[C@]3(C)CC[C@H]2C1(C)C
RAW264.7 [1]
  inhibition: Active
RAW264.7 [2]
  Activity: Non-Toxic

## CC(C)(O[Si](C)(C)C(C)(C)C)[C@H]1CC[C@@](C)([C@H]2CC[C@]3(C)[C@@H]2[C@H](O)C[C@@H]2[C@@]4(C)CC[C@H](O)C(C)(C)[C@@H]4CC[C@]23C)O1
RAW264.7 [1]
  inhibition: inactive
RAW264.7 [2]
  Activity: Non-Toxic

## CC(C)(O)[C@H]1CC[C@@](C)([C@H]2CC[C@]3(C)[C@@H]2[C@@H](O)C[C@@H]2[C@@]4(C)CC[C@H](O)C(C)(C)[C@@H]4CC[C@]23C)O1
RAW264.7 [1]
  inhibition: inactive

## CC(C)(O)[C@H]1CC[C@@](C)([C@H]2CC[C@]3(C)[C@@H]2[C@H](O)C[C@@H]2[C@@]4(C)CC/C(=N\O)C(C)(C)[C@@H]4CC[C@]23C)O1
RAW264.7 [7]
  Activity: Active
RAW264.7 [8]
  Activity: Dose-dependent effect
RAW264.7 [9]
  Activity: Dose-dependent effect
RAW264.7 [1]
  inhibition: Active
RAW264.7 [2]
  Activity: Non-Toxic
RAW264.7 [10]
  inhibition: Active
RAW264.7 [11]
  Activity: Dose-dependent effect
RAW264.7 [12]
  inhibition: Active
RAW264.7 [13]
  Activity: Dose-dependent effect

## CC(C)(O)[C@H]1CC[C@@](C)([C@H]2CC[C@]3(C)[C@@H]2[C@H](O)C[C@@H]2[C@@]4(C)CC[C@H](O)C(C)(C)[C@@H]4CC[C@]23C)O1
RAW264.7 [1]
  inhibition: Active
RAW264.7 [2]
  Activity: Non-Toxic

## CC(C)(O)[C@H]1CC[C@@](C)([C@H]2CC[C@]3(C)[C@@H]2C(=N)C[C@@H]2[C@@]4(C)CC[C@H](O)C(C)(C)[C@@H]4CC[C@]23C)O1
RAW264.7 [1]
  inhibition: inactive
RAW264.7 [2]
  Activity: Non-Toxic

## CC(C)(O)[C@H]1CC[C@@](C)([C@H]2CC[C@]3(C)[C@@H]2C(=O)C[C@@H]2[C@@]4(C)CCC(=O)C(C)(C)[C@@H]4CC[C@]23C)O1
RAW264.7 [2]
  Activity: Non-Toxic

## CC(C)(O)[C@H]1CC[C@@](C)([C@H]2CC[C@]3(C)[C@@H]2[C@@H](N)C[C@@H]2[C@@]4(C)CC[C@H](O)C(C)(C)[C@@H]4CC[C@]23C)O1
RAW264.7 [2]
  Activity: Toxic
